# Published values collected from several papers.
# Lines come from different studies, so protocols differ.
# Read-out: cell growth or viability
SMILES,cell line,method,tested at,time,measurement,result
O=C(Nc1ccc(-c2cn(Cc3ccc(Br)cc3)nn2)cc1)Nc1ccccc1Br,PC-9,CCK-8,50 µM,72 h,viability,106%
O=C(Nc1ccc(Cl)cc1)Nc1cccc(-c2cn(Cc3cccc(Br)c3)nn2)c1,PC-9,CCK-8,20 µM,72 h,viability,101%
O=C(Nc1cccc(F)c1)Nc1nc2cc(-c3ccc4ncn(Cc5ccccc5)c(=O)c4c3)ccc2s1,PC-9,MTT,,72 h,IC50,> 20 µM
O=C(Nc1ccc(Cl)cc1)Nc1cccc(-c2cn(Cc3ccc(Cl)cc3)nn2)c1,PC-9,CCK-8,50 µM,72 h,viability,110%
NCC(=O)Nc1ccccc1/N=c1\cc(-c2ccc3c(c2)OCO3)oc2c([N+](=O)[O-])cccc12,HCT-116,CCK-8,1 µM,,inhibition,12.2%
COc1ccc(C=NNC(=O)c2nc3ccccc3s2)cc1O,HCT-116,MTT,100 µM,48 h,cell death,33.5%
O=C(NCc1cn(Cc2cccc(Cl)c2)nn1)Nc1ccc(Cl)cc1,PC-9,CCK-8,50 µM,72 h,viability,90%
COc1ccc(NC(=O)NCc2cn(Cc3ccccc3C)nn2)cc1,PC-9,CCK-8,50 µM,72 h,viability,109%
O=C(Nc1cccc(C(F)(F)F)c1)Nc1nc2cc(-c3ccc4ncn(CCN5CCOCC5)c(=O)c4c3)ccc2s1,PC-9,MTT,,72 h,IC50,> 20 µM
CCCCCCCCCCCCCCCCCCOc1cccc(CC(=O)OCC[N+]2(C)CCCCC2)c1,EKVX,SRB,10 µM,,inhibition,3.05%
O=C(Nc1cccc(F)c1)Nc1nc2cc(-c3ccc4ncn(CCN5CCOCC5)c(=O)c4c3)ccc2s1,PC-9,MTT,,72 h,IC50,> 20 µM
COc1ccc(NC(=O)NCc2cn(Cc3ccc(Br)cc3)nn2)cc1,PC-9,CCK-8,50 µM,72 h,viability,143%
CCCCCCCCCCCCCCCCCCOc1ccccc1CC(=O)OCC[N+]1(C)CCOCC1,EKVX,SRB,10 µM,,inhibition,13.3%
Cc1nc(NC(=O)N2CCC[C@H]2C(N)=O)sc1-c1ccnc(C(C)(C)C(F)(F)F)c1,AGS,ATP luminescence,,5 days,EC50,3.01 µM
O=C(Nc1cc(C(F)(F)F)cc(C(F)(F)F)c1)Nc1nc2cc(-c3ccc4ncn(Cc5ccccc5)c(=O)c4c3)ccc2s1,PC-9,MTT,,72 h,IC50,> 20 µM
COc1ccc(NC(=O)Nc2cccc(-c3cn(Cc4ccccc4C)nn3)c2)cc1,PC-9,CCK-8,20 µM,72 h,viability,121%
O=C(Nc1ccc(F)cc1)Nc1nc2cc(-c3ccc4ncn(Cc5ccccc5)c(=O)c4c3)ccc2s1,PC-9,MTT,,72 h,IC50,7.3 µM
NCC(=O)Nc1ccccc1/N=c1\cc(-c2ccc3c(c2)OCO3)oc2c(N)cccc12,HCT-116,CCK-8,1 µM,,inhibition,14.3%
CCCCCCCCCCCCCCCCCCOc1ccccc1CC(=O)OCC[N+](C)(C)C,EKVX,SRB,10 µM,,inhibition,53.1%
O=C(Nc1ccccc1/N=c1\cc(-c2ccc3c(c2)OCO3)oc2ccccc12)N1CCOCC1,HCT-116,CCK-8,1 µM,,inhibition,11.2%
C[C@H](Nc1ccc2c(c1)OCCn1cc(N3C(=O)OC[C@H]3C(F)F)nc1-2)C(N)=O,AGS,ATP luminescence,,5 days,EC50,0.158 µM
CCOc1ccc(-c2cc(C(=O)O)c(-c3ccc(Cl)cc3)o2)cc1,HCT-116,MTT,,48 h,EC50,78 µM
COc1ccc(NC(=O)Nc2ccc(-c3cn(Cc4cccc(Cl)c4)nn3)cc2)cc1,PC-9,CCK-8,20 µM,72 h,viability,98.2%
CCCCCCCCCCCCCCCCCCOc1ccccc1CC(=O)OCC[N+]1(C)CCCC1,EKVX,SRB,10 µM,,inhibition,46.1%
COc1ccc(NC(=O)Nc2cccc(-c3cn(Cc4ccc(Br)cc4)nn3)c2)cc1,PC-9,CCK-8,20 µM,72 h,viability,141%
O=C(Nc1ccc(Cl)cc1)Nc1nc2cc(-c3ccc4ncn(Cc5ccccc5)c(=O)c4c3)ccc2s1,PC-9,MTT,,72 h,IC50,> 20 µM
O=C(Nc1ccc(Cl)cc1)Nc1ccc(-c2cn(Cc3ccc(Cl)cc3)nn2)cc1,PC-9,CCK-8,20 µM,72 h,viability,86%
N#CCCN(C(=O)CCl)c1ccc2c(c1)OCCN2CC(=O)N1CCC(C(=O)Nc2ccc(C(=O)NCCCCCCC(=O)NO)cc2)CC1,U-87 MG,MTT,,,EC50,> 50 µM
O=C(Nc1ccc(Cl)cc1)Nc1ccc(-c2cn(Cc3cccc(Cl)c3)nn2)cc1,PC-9,CCK-8,20 µM,72 h,viability,72.1%
C[C@H](N)C(=O)Nc1ccccc1/N=c1\cc(-c2ccc3c(c2)OCCO3)oc2c([N+](=O)[O-])cccc12,HCT-116,CCK-8,1 µM,,inhibition,12.7%
Cc1nc(Nc2ncc(C(=O)Nc3c(C)cccc3Cl)s2)cc(N2CC[C@H](O)C2)n1,WSUDLCL2,ATP luminescence,10 µM,72 h,inhibition,13%
CCCCCCCCCCCCCCCCCCOc1ccccc1CC(=O)OCCC[N+](C)(C)C,EKVX,SRB,10 µM,,inhibition,21%
COCCC(=O)Nc1ccccc1/N=c1\cc(-c2ccc3nc(N)oc3c2)oc2ccccc12,HCT-116,CCK-8,1 µM,,inhibition,3.71%
CCCCCCCCCCCCCCCCCCOc1ccc(CC(=O)OCC[N+](CC)(CC)CC)cc1,EKVX,SRB,10 µM,,inhibition,12.5%
NCCC(=O)Nc1ccccc1/N=c1\cc(-c2ccc3c(c2)OCO3)oc2ccccc12,HCT-116,CCK-8,1 µM,,inhibition,10.8%
O=C(NN=Cc1ccc(O)cc1)c1nc2ccccc2s1,HCT-116,MTT,100 µM,48 h,cell death,50%
O=C(Nc1ccc(-c2cn(Cc3ccc(Cl)cc3)nn2)cc1)Nc1ccccc1Br,PC-9,CCK-8,20 µM,72 h,viability,98.3%
COc1ccc(NC(=O)NCc2cn(Cc3ccc(Cl)cc3)nn2)cc1,PC-9,CCK-8,50 µM,72 h,viability,104%
O=C(Nc1ccc(Cl)cc1)Nc1cccc(-c2cn(Cc3cccc(Cl)c3)nn2)c1,PC-9,CCK-8,50 µM,72 h,viability,118%
CCCS(=O)(=O)Oc1cc(C=NNC(=O)c2nc3ccccc3s2)ccc1OC,HCT-116,MTT,100 µM,48 h,cell death,42.7%
CCCCCCCCCCCCCCCCCCOc1cccc(CC(=O)OCC[N+](CC)(CC)CC)c1,EKVX,SRB,10 µM,,inhibition,22.3%
Oc1cccc(-c2nc(N3CCOCC3)c3oc4ncccc4c3n2)c1,HCT-116,CCK-8,1 µM,,inhibition,12.5%
COc1ccc(NC(=O)Nc2cccc(-c3cn(Cc4cccc(Cl)c4)nn3)c2)cc1,PC-9,CCK-8,50 µM,72 h,viability,136%
CNCCC(=O)Nc1ccccc1/N=c1\cc(-c2ccc3nc(N)oc3c2)oc2ccccc12,HCT-116,CCK-8,1 µM,,inhibition,76.8%
O=C(NCc1cn(Cc2ccc(Br)cc2)nn1)Nc1ccc(Cl)cc1,PC-9,CCK-8,50 µM,72 h,viability,179%
